Reference: ChEMBL document CHEMBL1799922, “Synthesis and antimycobacterial activity of prodrugs of indeno[2,1-c]quinoline derivatives” (Eur J Med Chem, 2011)
Converted amounts (≈) assume the structure as drawn. The source made the active and inactive calls. No cut-off for these calls is given here.

Test system: Mycobacterium tuberculosis
Assay: Antimicrobial activity against Mycobacterium tuberculosis H37Rv ATCC 27294 after 16 to 24 hrs by microplate alamar blue assay
Format: functional
Conditions: not given
Method in brief: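 M. tuberculosis H37Rv inoculum 2×10^5 cfu/mL (100 µL) added to twofold dilutions in Middlebrook 7H12 medium; final test range 128 µM to 0.5 µM from 12.8 mM DMSO stocks. Incubated 37 °C; day 7 Tween 80 plus Alamar Blue added, further 16-24 h at 37 °C. Fluorescence ex 530/em 590 nm; MIC = lowest concentration giving >90% fluorescence reduction versus replicate bacteria-only controls. Rifampin, isoniazid controls.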

Structure (SMILES) | MIC
CN(C)C(=O)OC1(C)c2ccccc2-c2c1c(-n1ccnc1)nc1ccc(Br)cc21 (centres undefined) | 6 µg/mL (≈ 12.9 µM)
CC(C)(C)OC(=O)NCC(=O)OC1(C)c2ccccc2-c2c1c(-n1ccnc1)nc1ccc(Br)cc21 (centres undefined) | 2.03 µg/mL (≈ 3.69 µM)
CCCCCCC(=O)OC1(C)c2ccccc2-c2c1c(-n1ccnc1)nc1ccc(Br)cc21 (centres undefined) | 0.42 µg/mL (≈ 0.833 µM)
CCCCCCC(=O)O/N=C1\c2ccccc2-c2c1c(N1CCN(c3ccccn3)CC1)nc1ccc(Br)cc21 | inactive
CSCC[C@H](NC(=O)OC(C)(C)C)C(=O)O/N=C1\c2ccccc2-c2c1c(N1CCN(c3ccccn3)CC1)nc1ccc(Br)cc21 | inactive
CC(=O)O/N=C1\c2ccccc2-c2c1c(N1CCN(c3ccccn3)CC1)nc1ccc(Br)cc21 | inactive
CCCCCCCCC(=O)OC1(C)c2ccccc2-c2c1c(-n1ccnc1)nc1ccc(Br)cc21 (centres undefined) | 1.56 µg/mL (≈ 2.93 µM)
CCCCCC(=O)OC1(C)c2ccccc2-c2c1c(-n1ccnc1)nc1ccc(Br)cc21 (centres undefined) | 1.6 µg/mL (≈ 3.26 µM)

Test system: not listed separately
Assay: Cytotoxicity against human U937 cells assessed as cell viability at 1.25 ug/ml after 72 hrs by MTT assay
Format: cell-based, U-937
Conditions: read-out: Activity
Method in brief: (§1)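 U937 human monocytic cells plated at 1 × 10^5 cells/mL and allowed to adhere for 1 h at 37 °C in 5% CO2. Non-adherent cells were washed off with RPMI 1640. Adherent cells were exposed to compound in triplicate, with medium alone as the live control and 3% Tween 20 as the dead control. MTT (5 mg/mL in PBS) was then added for 3 h at 37 °C. Formazan was dissolved in 0.4 M HCl/isopropanol and absorbance read at 600 nm. Results are expressed as % cell viability.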

Structure (SMILES) | viability at 72 h, 1.25 ug/ml [%]
CN(C)C(=O)OC1(C)c2ccccc2-c2c1c(-n1ccnc1)nc1ccc(Br)cc21 (centres undefined) | 63
CC(C)(C)OC(=O)NCC(=O)OC1(C)c2ccccc2-c2c1c(-n1ccnc1)nc1ccc(Br)cc21 (centres undefined) | 90
CCCCCCC(=O)OC1(C)c2ccccc2-c2c1c(-n1ccnc1)nc1ccc(Br)cc21 (centres undefined) | 85
CCCCCCCCC(=O)OC1(C)c2ccccc2-c2c1c(-n1ccnc1)nc1ccc(Br)cc21 (centres undefined) | 86
CCCCCC(=O)OC1(C)c2ccccc2-c2c1c(-n1ccnc1)nc1ccc(Br)cc21 (centres undefined) | 85

Test system: not listed separately
Assay: Cytotoxicity against human U937 cells assessed as cell viability at 5 ug/ml after 72 hrs by MTT assay
Format: cell-based, U-937
Conditions: read-out: Activity
Method in brief: as §1

Structure (SMILES) | viability at 72 h, 5 ug/ml [%]
CC(C)(C)OC(=O)NCC(=O)OC1(C)c2ccccc2-c2c1c(-n1ccnc1)nc1ccc(Br)cc21 (centres undefined) | 83
CCCCCCC(=O)OC1(C)c2ccccc2-c2c1c(-n1ccnc1)nc1ccc(Br)cc21 (centres undefined) | 83
CCCCCCCCC(=O)OC1(C)c2ccccc2-c2c1c(-n1ccnc1)nc1ccc(Br)cc21 (centres undefined) | 75
CCCCCC(=O)OC1(C)c2ccccc2-c2c1c(-n1ccnc1)nc1ccc(Br)cc21 (centres undefined) | 77

Test system: not listed separately
Assay: Cytotoxicity against human U937 cells assessed as cell viability at 10 ug/ml after 72 hrs by MTT assay
Format: cell-based, U-937
Conditions: read-out: Activity
Method in brief: as §1

Structure (SMILES) | viability at 72 h, 10 ug/ml [%]
CN(C)C(=O)OC1(C)c2ccccc2-c2c1c(-n1ccnc1)nc1ccc(Br)cc21 (centres undefined) | 69
CC(C)(C)OC(=O)NCC(=O)OC1(C)c2ccccc2-c2c1c(-n1ccnc1)nc1ccc(Br)cc21 (centres undefined) | 62
CCCCCCC(=O)OC1(C)c2ccccc2-c2c1c(-n1ccnc1)nc1ccc(Br)cc21 (centres undefined) | 68
CCCCCCCCC(=O)OC1(C)c2ccccc2-c2c1c(-n1ccnc1)nc1ccc(Br)cc21 (centres undefined) | 71
CCCCCC(=O)OC1(C)c2ccccc2-c2c1c(-n1ccnc1)nc1ccc(Br)cc21 (centres undefined) | 54

Test system: not listed separately
Assay: Cytotoxicity against human U937 cells assessed as cell viability at 20 ug/ml after 72 hrs by MTT assay
Format: cell-based, U-937
Conditions: read-out: Activity
Method in brief: as §1

Structure (SMILES) | viability at 72 h, 20 ug/ml [%]
CC(C)(C)OC(=O)NCC(=O)OC1(C)c2ccccc2-c2c1c(-n1ccnc1)nc1ccc(Br)cc21 (centres undefined) | 28
CCCCCCC(=O)OC1(C)c2ccccc2-c2c1c(-n1ccnc1)nc1ccc(Br)cc21 (centres undefined) | 54
CCCCCCCCC(=O)OC1(C)c2ccccc2-c2c1c(-n1ccnc1)nc1ccc(Br)cc21 (centres undefined) | 50
CCCCCC(=O)OC1(C)c2ccccc2-c2c1c(-n1ccnc1)nc1ccc(Br)cc21 (centres undefined) | 15

Test system: Serum
Assay: Stability of the compound in 80% human blood serum assessed as hydrolysis to 2-bromo-6-(1H-imidazol-1-yl)-7H-indeno[2,1-c]quinolin-7-one oxime at 1 mg after 24 hrs at 37 degC by LC-MS analysis
Format: ADME, cell-free
Conditions: not given
Method in brief: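 Enzymatic hydrolysis: 1 mg prodrug dissolved in 1 mL ethanol, then 200 µL preheated human blood serum diluted to 80% with 0.16 M phosphate buffer (pH 7.4) was added. Samples were kept at 37 °C (24 h) and centrifuged 10 min at 10,000 rpm. Remaining prodrug in the supernatant was monitored by TLC and LC-MS. t1/2 is the time to 50% hydrolysis.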

Structure (SMILES) | Activity
CN(C)C(=O)OC1(C)c2ccccc2-c2c1c(-n1ccnc1)nc1ccc(Br)cc21 (centres undefined) | Not Active
CC(C)(C)OC(=O)NCC(=O)OC1(C)c2ccccc2-c2c1c(-n1ccnc1)nc1ccc(Br)cc21 (centres undefined) | Not Active
CCCCCCC(=O)OC1(C)c2ccccc2-c2c1c(-n1ccnc1)nc1ccc(Br)cc21 (centres undefined) | Not Active
CCCCCCCCC(=O)OC1(C)c2ccccc2-c2c1c(-n1ccnc1)nc1ccc(Br)cc21 (centres undefined) | Not Active
CCCCCC(=O)OC1(C)c2ccccc2-c2c1c(-n1ccnc1)nc1ccc(Br)cc21 (centres undefined) | Not Active

Test system: not listed separately
Assay: Stability of the compound in 10% aqueous ammonia buffer at pH 8 assessed as hydrolysis to 2-bromo-6-(1H-imidazol-1-yl)-7H-indeno[2,1-c]quinolin-7-one oxime at 1 mg at 37 degC by LC-MS analysis
Format: physicochemical
Set-up: scale not given: the % may be the effect or the level left
Conditions: not given
Method in brief: (§2)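 Chemical hydrolysis: 1 mg prodrug dissolved in 1 mL of 10% aqueous ammonia in methanol (pH 8) and held in a thermostatted water bath at 37 °C, up to 24 h. Conversion to the parent oxime was followed by TLC and LC-MS. t1/2 is the time to 50% hydrolysis.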

Structure (SMILES) | Activity
CN(C)C(=O)OC1(C)c2ccccc2-c2c1c(-n1ccnc1)nc1ccc(Br)cc21 (centres undefined) | Not Active
CC(C)(C)OC(=O)NCC(=O)OC1(C)c2ccccc2-c2c1c(-n1ccnc1)nc1ccc(Br)cc21 (centres undefined) | 97%
CCCCCCC(=O)OC1(C)c2ccccc2-c2c1c(-n1ccnc1)nc1ccc(Br)cc21 (centres undefined) | 86%
CCCCCCCCC(=O)OC1(C)c2ccccc2-c2c1c(-n1ccnc1)nc1ccc(Br)cc21 (centres undefined) | 90%
CCCCCC(=O)OC1(C)c2ccccc2-c2c1c(-n1ccnc1)nc1ccc(Br)cc21 (centres undefined) | 90%

Test system: not listed separately
Assay: Half life in 10% aqueous ammonia buffer at pH 8 assessed as hydrolysis to 2-bromo-6-(1H-imidazol-1-yl)-7H-indeno[2,1-c]quinolin-7-one oxime at 37 degC by LC-MS analysis
Format: physicochemical
Conditions: not given
Method in brief: as §2

Structure (SMILES) | half-life [days]
CC(C)(C)OC(=O)NCC(=O)OC1(C)c2ccccc2-c2c1c(-n1ccnc1)nc1ccc(Br)cc21 (centres undefined) | 1
CCCCCCC(=O)OC1(C)c2ccccc2-c2c1c(-n1ccnc1)nc1ccc(Br)cc21 (centres undefined) | 13
CCCCCCCCC(=O)OC1(C)c2ccccc2-c2c1c(-n1ccnc1)nc1ccc(Br)cc21 (centres undefined) | 12
CCCCCC(=O)OC1(C)c2ccccc2-c2c1c(-n1ccnc1)nc1ccc(Br)cc21 (centres undefined) | 12

Test system: not listed separately
Assay: Octanol-water partition coefficient, log P of the compound at pH 7.4 at room temperature by UV spectrophotometric analysis
Format: physicochemical
Conditions: not given
Method in brief: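 Shake-flask method at room temperature: 1-octanol and phosphate buffer (pH 7.4) were pre-saturated by shaking for 24 h. Compound at 10^-4 M in equal volumes of both phases was shaken vigorously for 1 h, left to stand 15 min, then centrifuged 10 min at 10,000 rpm. UV absorbance of each phase was read at 280 nm against blanks, and P was taken as the octanol/water absorbance ratio.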

Structure (SMILES) | logD
CN(C)C(=O)OC1(C)c2ccccc2-c2c1c(-n1ccnc1)nc1ccc(Br)cc21 (centres undefined) | 1.9
CC(C)(C)OC(=O)NCC(=O)OC1(C)c2ccccc2-c2c1c(-n1ccnc1)nc1ccc(Br)cc21 (centres undefined) | 1.8
CCCCCCC(=O)OC1(C)c2ccccc2-c2c1c(-n1ccnc1)nc1ccc(Br)cc21 (centres undefined) | 1.7
CCCCCCCCC(=O)OC1(C)c2ccccc2-c2c1c(-n1ccnc1)nc1ccc(Br)cc21 (centres undefined) | 1.6
CCCCCC(=O)OC1(C)c2ccccc2-c2c1c(-n1ccnc1)nc1ccc(Br)cc21 (centres undefined) | 1.4

Test system: not listed separately
Assay: Selectivity index, ratio CC50 for human U937 cells to MIC for Mycobacterium tuberculosis H37Rv ATCC 27294
Format: functional, U-937
Conditions: not given

Structure (SMILES) | Selectivity Index
CC(C)(C)OC(=O)NCC(=O)OC1(C)c2ccccc2-c2c1c(-n1ccnc1)nc1ccc(Br)cc21 (centres undefined) | 6
CCCCCCC(=O)OC1(C)c2ccccc2-c2c1c(-n1ccnc1)nc1ccc(Br)cc21 (centres undefined) | 40.2
CCCCCCCCC(=O)OC1(C)c2ccccc2-c2c1c(-n1ccnc1)nc1ccc(Br)cc21 (centres undefined) | 11.4
CCCCCC(=O)OC1(C)c2ccccc2-c2c1c(-n1ccnc1)nc1ccc(Br)cc21 (centres undefined) | 6.1
